Assay results published in ChEMBL document CHEMBL4513216, “Probing the Open Global Health Chemical Diversity Library for Multistage-Active Starting Points for Next-Generation Antimalarials” (ACS Infect Dis, 2020).

Assay: Toxicity liver stage against HepG2, at 10uM
Format: cell-based
Set-up: test concentration 10 uM, cell line HepG2-A16-CD81EGFP
Settings: human, HepG2-A16-CD81EGFP cells; read-out: INHIBITION
Method in brief: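 Uninfected HepG2-A16-CD81EGFP cells, 3 × 10^3 per well, 1536-well, plated on prespotted compound at 10 μM final, parasite-free screening media added to match infected plates; puromycin 10 μM positive, DMSO 0.5% negative; run in parallel with 48 h PbLuc assay at 37 °C, 5% CO2; viability by CellTiter-Glo luminescence, normalized to controls.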

Row | Structure (SMILES) | cytotoxicity at 10 µM [%]
1 | CN(C)C(=O)Cn1cc(C(=O)NCCc2ccc(C(F)(F)F)cc2)nn1 | -15.6
2 | COCC(=O)Nc1ccc([C@@H](O)[C@H]2COCC(=O)N2CC(C)C)cc1 | 17.6
3 | CC(=O)N1CCC(NC2(Cc3cc(CN(C)C)on3)COC2)CC1 | -1.38
4 | COCC(=O)N1CCN(C(=O)c2cccs2)[C@@H](C(=O)OC)C1 | -8.64
5 | O=C(C1CC1)N1CC[C@H](c2nnc(-c3ccccc3F)o2)C1 | 0.705
6 | CC(=O)c1cc2ncc(C(=O)NC3CCCCC3)cc2[nH]1 | 0.0039
7 | CC(C)NC(=O)Cn1ccc2c(Cl)cccc21 | 7.46
8 | CCN(CC)C(=O)Cn1nc(C(C)C)c2cnn(C(C)(C)C)c2c1=O | 0.703
9 | CN(C)CC1CSCCCN1C(=O)c1ccsc1 (stereo unspecified) | 5.09
10 | Cn1nc(CNS(=O)(=O)Cc2ccccc2F)c2c1CCCC2 | -0.0785
11 | O=C(NCC1CC1)C1CCC2(CCN(C(=O)c3ccco3)CC2)O1 (stereo unspecified) | 5.91
12 | Cn1cc(-c2cnc3n2CCC32CCN(S(C)(=O)=O)CC2)cn1 | -127
13 | COCC(=O)N1CCC2(CC1)CC(N1CCOCC1)c1ccc(C)cc12 (stereo unspecified) | -116
14 | c1coc(CN2CCc3onc(Cn4ccnc4)c3C2)c1 | 7.52
15 | CN1CCC2(Cc3ccccc3NC2=O)C1 (stereo unspecified) | 9.82
16 | COC(=O)CCC(=O)N1CCC2(CN(Cc3ccc(Cl)cc3)C2)C1 | 5.7
17 | CCN1CCc2onc(CNc3ncccn3)c2C1 | 0.927
18 | CCCS(=O)(=O)N1CCC2(CC1)CC(Nc1ncccn1)CO2 (stereo unspecified) | -0.00726
19 | O=c1[nH]c2nc(NCC3CCCO3)ncc2c(=O)n1-c1cccc(F)c1 (stereo unspecified) | -9.24
20 | O=C(NCCCN1CCOCC1)c1nc(-c2ccc3cc[nH]c3c2)no1 | -0.663
21 | COCc1cccc(S(=O)(=O)NCc2cnn(C)c2C)c1 | -4.02
22 | CC(=O)N1CCC[C@@H](NCc2ccc(F)cc2)[C@@H]1c1ccc(C)s1 | -22.1
23 | Cc1cc(-c2cnc(C3CC3)nc2CN(C)C(=O)c2ccccn2)on1 | -45

Row | Structure (SMILES) | cytotoxicity at 10 µM [%]
24 | Cc1c(C(=O)N2CCC2)nnn1-c1ccc2ncccc2c1 | -2.29
25 | CCc1nc2n(n1)CC(Nc1nc(C)cc(N(C)C)n1)CC2 (stereo unspecified) | 5.02
26 | CCn1cc(S(=O)(=O)Nc2ccc3[nH]c(C4CCC4)nc3c2)cn1 | 1.45
27 | CC(=O)NCC(=O)N(CCc1ccccc1)C1CCOC1 (stereo unspecified) | 3.02
28 | NC(=O)[C@@H]1Cc2ccccc2CN1CCC(=O)N1CCOCC1 | -5.82
29 | CCN(CC)C(=O)Nc1ccc(N2CCSCC2)cc1C | -8.44
30 | CCNC(=O)CNS(=O)(=O)Cc1cc(-c2ccccc2)no1 | -6.71
31 | CC(C)Nc1cccc(C(=O)NCC(O)c2cccc(F)c2)c1 (stereo unspecified) | 4.67
32 | Cc1cc(CN(C)C(=O)NCc2ccnc(SC(C)(C)C)c2)no1 | 10.4
33 | CCc1nc(C2CCCN(C(=O)c3c[nH]c(C(C)C)n3)C2)no1 (stereo unspecified) | -5.43
34 | CC(=O)Nc1nc(CS(=O)(=O)CCCc2ccccc2)cs1 | -1.2
35 | CSc1ccc(NC(=O)NCc2nncn2C2CC2)cc1F | 0
36 | N#Cc1ccnc(N2CCN(CC(O)c3cc(F)ccc3F)CC2)c1 (stereo unspecified) | 1.31
37 | O=C(CC1CCCO1)Nc1cccc(N2CCN(CC3CC3)CC2)c1 (stereo unspecified) | -0.699
38 | CCN1CCN(C(=O)C2CCCc3[nH]ncc32)CC1 (stereo unspecified) | -1.21
39 | Cc1nc(C)n(CC2CN(CCc3ccccn3)CCO2)n1 (stereo unspecified) | 4.89
40 | O=C(C1CCCN1c1ncnc2ccsc12)N1CCSCC1 (stereo unspecified) | 3
41 | CCc1noc(CC)c1CNC(=O)Nc1cccc([S+](C)[O-])c1 (stereo unspecified) | 13.4
42 | Cc1noc(C2CCCN(CC(=O)N3CCNC(=O)C3)C2)n1 (stereo unspecified) | -13
43 | Cc1cc(C(=O)N2CCCN(c3nccs3)CC2)c(C)n1C(C)C | 9.48
44 | CC(C)(CO)CCCNC(=O)NC1(c2cccc(F)c2)CC1 | -4.86
45 | COCc1noc(-c2cc(Cl)c3c(c2)OCO3)n1 | -4.05
46 | Cc1cc(C(C)(O)CNC(=O)CCOCC(C)C)c(C)o1 (stereo unspecified) | 3.94

Row | Structure (SMILES) | cytotoxicity at 10 µM [%]
47 | CC(Cn1cccn1)NC(=O)NCCN1CCc2ccccc2C1 (stereo unspecified) | -4.45
48 | Cc1cc(NC(=O)Cc2ccccc2O)c[nH]c1=O | -2.38
49 | CC(C)CN(CC(O)c1ccc(F)cc1)C(=O)c1cnsn1 (stereo unspecified) | -6.87
50 | Cc1nsc(N2CCc3sccc3C2)n1 | 7.03
51 | Cc1nnc(-c2cccc(C#N)c2)n1C1CCN(C2CC2)C1=O (stereo unspecified) | -11.8
52 | CC(CO)(NC(=O)Nc1nnc(C(F)F)s1)C1CC1 (stereo unspecified) | 9.23
53 | CC(=O)N(Cc1ncc(C)o1)C1CCN(CCNC2CCCCC2)C1 (stereo unspecified) | 15.4
54 | CN(Cc1cccc(F)c1)S(=O)(=O)N1CCOCC1 | -1.97
55 | Cc1ccccc1C1(CNC(=O)NCCc2nnc3n2CCC3)CC1 | 2.48
56 | Cc1cccc(CN2CCn3c(COc4ncccn4)nnc3C2)n1 | -1.35
57 | Cn1cccc1C(=O)N1CCN2C[C@H](Oc3cccnc3)C[C@H]2C1 | 3.58
58 | CCC(O)CNC(=O)c1cc(COc2ccc(OC)cc2Cl)[nH]n1 (stereo unspecified) | -8.09
59 | Cc1ccccc1C(C(=O)NCc1nc(-c2ncccn2)no1)N(C)C (stereo unspecified) | 3.09
60 | CCN1CCC(CC(=O)NCCc2nc(C)cc(C)n2)CC1 | -8.06
61 | C=Cc1cccc(CN(Cc2cnn(C)c2)C2CC2)c1 | 3
62 | Cn1ncc2c(N3CCN4CCCCC4C3)nc(C3CCCC3)nc21 (stereo unspecified) | -139
63 | OC1COCCN(Cc2cc(-c3ccccc3OC(F)(F)F)no2)C1 (stereo unspecified) | -12.7
64 | CCCc1nc(C)cc(N2CCC3(CCC(=O)N(CCCO)C3)CC2)n1 | -5.81
65 | CNc1ccc(C)cc1C(=O)N[C@H]1C[C@H]2CN(C)CCN2C1 | -4.57
66 | COc1cnc(N2C[C@H](CO)C[C@H](CN3CCOCC3)C2)nc1 | -8.11
67 | COc1cc(F)ccc1-c1nc2c([nH]1)c(C1CC1)nn2C | -1.72
68 | COc1ccc(C(C(=O)O)N2CCN(C3CCCC3)CC2)cc1OC (stereo unspecified) | -17.1
69 | CCn1c(N)nc2cc(C(=O)NCc3cccc(C)c3C)cnc21 | 19.7

Row | Structure (SMILES) | cytotoxicity at 10 µM [%]
70 | Cc1cnn(CCCn2c(C)cc(C(F)(F)F)cc2=O)c1 | 0.529
71 | Cc1ccc(OCC(O)CNC(=O)C2(c3ccc(F)cc3)CC2)cc1 (stereo unspecified) | 0.675
72 | CN(Cc1ccc2nonc2c1)C(=O)c1ccc(C2CCCO2)s1 (stereo unspecified) | 12.1
73 | O=C(O)[C@]12CCCN(Cc3cccnc3)[C@@H]1CCN(c1cnccn1)C2 | 4.63
74 | c1ccc(CN2CCC(NCCSc3cnn[nH]3)C2)cc1 (stereo unspecified) | 1.12
75 | COc1ccccc1C(=O)Nc1ccc(OC2CCN(C)CC2)cc1 | -4.85
76 | O=C(NCc1ccc2c(c1)CCCO2)c1ccccc1C1CCNC1 (stereo unspecified) | 6.58
77 | COCCN(C)C[C@@H]1CN(c2nnc(C(C)C)s2)C[C@@H]1CO | -2.35
78 | Cc1cc(N2CCOC(C(F)(F)F)C2)nc(-c2ccccc2)n1 (stereo unspecified) | -1.23
79 | Cc1ccc(N2CCC(N3C[C@@H](CN(C)C)[C@@H](CO)C3)CC2)cc1 | -0.608
80 | CCn1nc(CC(C)C)cc1C(=O)NCCCOC | -18.8
81 | CCn1nc(C)c(CNC(=O)c2cn(CCC3CCCCN3)nn2)c1C (stereo unspecified) | -1.96
82 | CN1C(=O)C(c2ccccc2)CC12CCN(CCOCCO)CC2 (stereo unspecified) | 39.8
83 | CN(C)C(=O)c1ccc2c(c1)N(C)C(CC(=O)NCc1ccno1)CO2 (stereo unspecified) | 12.4
84 | O=C(O)CCc1nc2nccc(C(F)(F)F)n2n1 | -1.36
85 | CN(Cc1cnn(C)c1)C(=O)NCCc1ccc2c(c1)OCO2 | -12.4
86 | Cc1ccc(CN(Cc2nc3c(cnn3C)c(=O)[nH]2)C(C)C)s1 | -5.48
87 | CCn1ccnc1CN1CCCN(C(=O)c2ccnc(C)n2)CC1 | -12.2
88 | Cc1noc(C)c1C(=O)NCc1cccnc1N(C)C | -9.42
89 | Cc1nnc2n1CCN(Cc1ncc(-c3ccccc3)o1)C2 | -3.78
90 | CN(Cc1nccn1C)C1CCCN(Cc2noc(C3CC3)n2)C1 (stereo unspecified) | -3.54
91 | O=C(CCCn1cncn1)N1CCCC1c1noc(C2CC2)n1 (stereo unspecified) | -31.5
92 | O=C(NCc1ccnc(-n2cccn2)c1)C1CC(=O)N(CC2CC2)C1 (stereo unspecified) | 5.48

Row | Structure (SMILES) | cytotoxicity at 10 µM [%]
93 | Cc1nn(C)c(N2CCOCC2)c1CNCc1ccccc1CO | -13.2
94 | Cc1ccc(NC2CCN(C(=O)c3cccc(F)c3F)CC2)nn1 | -4.4
95 | CCOC1CCCN(C(=O)NCCc2ccn(-c3ccccc3)n2)C1 (stereo unspecified) | 3.13
96 | c1cnn(CC2CN(CCc3ccncc3)CCO2)c1 (stereo unspecified) | 2.74
97 | O=C(Nc1cc(F)ccc1OCC1CCCO1)c1ccccn1 (stereo unspecified) | 2.57
98 | Cc1ccc(NCc2cncc3c2CCN(C(=O)C2CC=CC2)C3)nn1 | -2.42
99 | Cc1nn(C)cc1-c1cncn1CCN(C)C1CCCC1 | -4.64
100 | CCCNC(=O)c1cc2c(s1)CCN2C(=O)CN(C)C | 2.03
101 | CC(=O)N1CCC2(CCCN2Cc2cnn(C)c2)CC1 | -2.27
102 | COCCN1CCC2(C1)CN(c1ncccn1)C2 | 10.7
103 | CC(C)OCCCN(Cc1ccncc1)Cc1cc(F)cc(F)c1 | -25.6
104 | CN(C)C(=O)N1CCC2(CC1)CCN(c1ncccn1)C2 | -1.05
105 | Cc1cccc(CN2C[C@@H]3COC[C@]3(COCC(=O)N(C)C)C2)n1 | -1.95
106 | Cc1ccc(CN2CC[C@@H]3O[C@@H](C(=O)N4CCN(C)CC4)C[C@@H]32)cc1 | -3.62
107 | CC(C)c1nn(C)c(N(C)C)c1CNC1CCc2cc(F)ccc21 (stereo unspecified) | 1.93
108 | CC1CCN(C(=O)[C@@H]2C[C@@H]3CCN(CC4CCOCC4)C[C@@H]3O2)CC1 | 7.13
109 | C=c1ccoc1=C1NN=C(CNCCn2cc(C)cn2)O1 | 1.12
110 | CC1=C(C#N)C(=O)NC(=O)/C1=C\c1c(C)[nH]n(-c2ccccc2)c1=O | 0.137
111 | O=C(NC1CCC(O)CC1)c1ccc2nc(-c3ccccc3)cn2c1 (stereo unspecified) | 8.99
